Columns and labels:
[1] = (§1) Inhibition of gp120 (Gln 105 residue) in HIV-1 JR-FL infected in dog Cf2Th-CD4/CCR5 cells assessed as inhibition of viral entry incubated for 30 mins prior to infection and further incubated for 48 to 72 hrs in presence of firefly D-luciferin free acid and ATP by single-round infection luciferase assay; format: cell-based; details: Human immunodeficiency virus 1, JR-FL
How it was run: (§2)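 Cf2Th canine cells expressing CD4 and CCR5 were infected with the named HIV-1 strain in the presence of compound. IC50 was taken as the concentration giving 50% inhibition of viral infection, reported as mean ± SD. Groups were compared by one-tailed unpaired t test (N = 3).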

[2] = as §1, with “(His” for “(Gln”, “BG505” for “JR-FL”; format: cell-based; details: Human immunodeficiency virus 1, BG505, Cf2Th-CD4/CCR5; how it was run: as §2

| Structure (SMILES) | IC50 [1] [µM] | IC50 [2] [µM] |
| --- | --- | --- |
| CNCc1ccc2c(c1)[C@@H](CC[C@H](O)CO)[C@H](CNC(=N)N)[C@H]2NC(=O)C(=O)Nc1ccc(Cl)c(F)c1 | 17.7 | – |
| CCCC[C@@H]1c2cc(CNC)ccc2[C@H](NC(=O)C(=O)Nc2ccc(Cl)c(F)c2)[C@H]1CNC(=N)N | 32.5 | – |
| CNCc1ccc2c(c1)[C@@H](CCCO)[C@H](CNC(=N)N)[C@H]2NC(=O)C(=O)Nc1ccc(Cl)c(F)c1 | 8.25 | 136 |
| CNCc1ccc2c(c1)[C@@H](CC[C@@H](O)CO)[C@H](CNC(=N)N)[C@H]2NC(=O)C(=O)Nc1ccc(Cl)c(F)c1 | 22 | – |
| C=CCC[C@@H]1c2ccc(CNC)cc2[C@H](NC(=O)C(=O)Nc2ccc(Cl)c(F)c2)[C@H]1CNC(=N)N | 16.2 | > 100 |
| CNCc1ccc2c(c1)C[C@H](CNC(=N)N)[C@H]2NC(=O)C(=O)Nc1ccc(Cl)c(F)c1 | 9 | 226 |
| CNCc1ccc2c(c1)[C@H](NC(=O)C(=O)Nc1ccc(Cl)c(F)c1)[C@@H](CNC(=N)N)[C@@H]2CCCO | 9.45 | 164 |
| CNCc1ccc2c(c1)[C@@H](CCC(O)CO)[C@H](CNC(=N)N)[C@H]2NC(=O)C(=O)Nc1ccc(Cl)c(F)c1 (mixture of isomers) | 8.29 | 130 |
| C=CCC[C@@H]1c2cc(CNC)ccc2[C@H](NC(=O)C(=O)Nc2ccc(Cl)c(F)c2)[C@H]1CNC(=N)N | 9.22 | 106 |
| CNCc1ccc2c(c1)[C@@H](CCC(=O)CO)[C@H](CNC(=N)N)[C@H]2NC(=O)C(=O)Nc1ccc(Cl)c(F)c1 | 4.97 | 166 |
| CNCc1ccc2c(c1)[C@H](NC(=O)C(=O)Nc1ccc(Cl)c(F)c1)[C@@H](CNC(=N)N)[C@@H]2CC[C@H](O)CO | 27.8 | – |
| CNCc1ccc2c(c1)[C@H](NC(=O)C(=O)Nc1ccc(Cl)c(F)c1)[C@@H](CNC(=N)N)[C@@H]2CCC(O)CO (stereo not given in full) | 19.5 | > 300 |
